Reference: paper PMC5715471 (ACS chemical neuroscience, 2017)

Columns and labels:
[1] = test system: mouse spared nerve injury (SNI) model; experiment: Mechanical sensitivity; format: in vivo
Procedure, shortened: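 Male C57Bl6/J mice with SNI (peroneal and tibial sciatic branches cut, sural spared), confirmed hypersensitive 2 weeks post-surgery and screened 21–60 days after SNI. Single intrathecal 10 μg in 5 μL saline (DMSO <5%, vehicle DMSO-matched). Blinded hindpaw von Frey, modified up–down, at set times. n = 4–11. Mean ± SEM; two-way ANOVA with Bonferroni. Repeat injections ≥14 days apart.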

[2] = test system: mouse spared nerve injury (SNI) model; experiment: Mechanical sensitivity; format: in vivo; remark: listed apart in the source
Procedure, shortened: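 Male C57Bl6/J SNI mice, hindpaw mechanical hypersensitivity confirmed 2 weeks post-surgery. Tail-vein IV injection in 100 μL sterile saline (DMSO stock diluted; vehicle DMSO-matched): test compound 10 mg/kg, gabapentin 100 mg/kg, or vehicle, n = 6 each. Blinded von Frey testing (modified up–down) at set time points. Mean ± SEM; two-way ANOVA with Bonferroni post hoc.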

[3] = test system: SNI mice; experiment: Rotorod test of motor performance; format: in vivo, mouse; conditions: IV 10 mg/kg, 48 h after injection, third trial
Procedure, shortened: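 SNI mice given IV vehicle or test compound 10 mg/kg in sterile saline, tested 48 h later. Automated rotorod accelerating to 40 rpm over 200 s. Two training runs; latency to fall recorded on third trial. n = 6 per group; two-tailed t test.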

[4] = target: 5HT1A (Homo sapiens, UniProt P08908); experiment: PDSP radioligand binding, 5HT1A; conditions: 10 μM
Chain of 5HT1A (P08908 whole entry): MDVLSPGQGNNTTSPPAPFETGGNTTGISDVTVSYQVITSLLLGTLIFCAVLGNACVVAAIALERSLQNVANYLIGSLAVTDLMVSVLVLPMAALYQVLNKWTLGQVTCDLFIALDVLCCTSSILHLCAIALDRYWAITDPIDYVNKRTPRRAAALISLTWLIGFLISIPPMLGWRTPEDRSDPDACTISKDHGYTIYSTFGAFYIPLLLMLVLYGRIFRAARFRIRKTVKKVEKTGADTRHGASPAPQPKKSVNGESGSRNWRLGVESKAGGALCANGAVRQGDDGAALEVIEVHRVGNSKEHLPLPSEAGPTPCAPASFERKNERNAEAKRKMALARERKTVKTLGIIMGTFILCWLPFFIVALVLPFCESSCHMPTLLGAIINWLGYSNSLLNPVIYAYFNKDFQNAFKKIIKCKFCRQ

[5] = target: 5HT1B (Homo sapiens, UniProt P28222); experiment: PDSP radioligand binding, 5HT1B; conditions: 10 μM
[6] = target: 5HT1D (Homo sapiens, UniProt P28221); experiment: PDSP radioligand binding, 5HT1D; conditions: 10 μM
[7] = target: 5HT1e (Homo sapiens, UniProt P28566); experiment: PDSP radioligand binding, 5HT1e; conditions: 10 μM
[8] = target: 5HT5a (Homo sapiens, UniProt P47898); experiment: PDSP radioligand binding, 5HT5a; conditions: 10 μM
Chain of 5HT5a (P47898 whole entry): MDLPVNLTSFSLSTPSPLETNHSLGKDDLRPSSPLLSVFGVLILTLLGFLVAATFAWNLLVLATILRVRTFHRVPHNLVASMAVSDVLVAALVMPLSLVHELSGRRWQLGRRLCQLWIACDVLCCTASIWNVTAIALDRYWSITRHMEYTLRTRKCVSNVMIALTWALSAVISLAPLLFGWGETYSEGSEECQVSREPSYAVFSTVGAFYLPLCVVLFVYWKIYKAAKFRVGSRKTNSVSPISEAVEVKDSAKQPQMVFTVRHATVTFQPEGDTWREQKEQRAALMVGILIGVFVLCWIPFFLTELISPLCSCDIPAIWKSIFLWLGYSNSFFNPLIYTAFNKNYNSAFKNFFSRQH

[9] = target: 5HT6 (Homo sapiens, UniProt P50406); experiment: PDSP radioligand binding, 5HT6; conditions: 10 μM
[10] = target: A2B4 (Rattus norvegicus, UniProt P12389+P12392); experiment: PDSP radioligand binding, A2B4; conditions: 10 μM
Chain of A2B4 (P12389 28-511): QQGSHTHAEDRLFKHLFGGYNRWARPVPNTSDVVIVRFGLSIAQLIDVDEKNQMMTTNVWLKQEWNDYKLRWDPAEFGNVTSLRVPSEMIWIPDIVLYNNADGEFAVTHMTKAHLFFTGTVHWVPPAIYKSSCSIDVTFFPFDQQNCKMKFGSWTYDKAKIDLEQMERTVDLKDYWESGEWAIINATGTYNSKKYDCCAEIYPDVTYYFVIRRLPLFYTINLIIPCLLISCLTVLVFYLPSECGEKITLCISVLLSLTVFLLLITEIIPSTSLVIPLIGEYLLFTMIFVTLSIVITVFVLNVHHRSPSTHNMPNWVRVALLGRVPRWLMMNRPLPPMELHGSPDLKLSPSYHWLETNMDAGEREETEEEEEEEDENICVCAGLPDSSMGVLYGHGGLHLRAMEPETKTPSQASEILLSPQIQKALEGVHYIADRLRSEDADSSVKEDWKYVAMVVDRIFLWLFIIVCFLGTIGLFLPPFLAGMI
Chain of A2B4 (P12392 21-495): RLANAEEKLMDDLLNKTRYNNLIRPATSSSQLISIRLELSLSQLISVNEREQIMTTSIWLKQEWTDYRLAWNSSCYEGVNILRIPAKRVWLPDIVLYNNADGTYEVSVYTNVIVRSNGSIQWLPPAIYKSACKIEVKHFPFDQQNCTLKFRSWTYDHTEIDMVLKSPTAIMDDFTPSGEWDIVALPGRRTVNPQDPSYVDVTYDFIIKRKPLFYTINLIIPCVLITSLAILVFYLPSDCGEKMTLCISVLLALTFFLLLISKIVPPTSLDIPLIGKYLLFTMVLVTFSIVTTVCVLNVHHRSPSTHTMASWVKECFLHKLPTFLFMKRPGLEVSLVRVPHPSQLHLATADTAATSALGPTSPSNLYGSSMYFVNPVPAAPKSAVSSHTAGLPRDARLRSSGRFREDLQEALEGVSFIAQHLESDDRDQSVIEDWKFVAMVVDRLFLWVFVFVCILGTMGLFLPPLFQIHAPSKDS

[11] = target: A3B2 (Rattus norvegicus, UniProt P04757+P12390); experiment: PDSP radioligand binding, A3B2; conditions: 10 μM
[12] = target: A3B4 (Rattus norvegicus, UniProt P04757+P12392); experiment: PDSP radioligand binding, A3B4; conditions: 10 μM
[13] = target: T1, A4B2 (Rattus norvegicus, UniProt P09483+P12390); experiment: PDSP radioligand binding, A4B2; conditions: 10 μM
T1 sequence (P09483 31-630): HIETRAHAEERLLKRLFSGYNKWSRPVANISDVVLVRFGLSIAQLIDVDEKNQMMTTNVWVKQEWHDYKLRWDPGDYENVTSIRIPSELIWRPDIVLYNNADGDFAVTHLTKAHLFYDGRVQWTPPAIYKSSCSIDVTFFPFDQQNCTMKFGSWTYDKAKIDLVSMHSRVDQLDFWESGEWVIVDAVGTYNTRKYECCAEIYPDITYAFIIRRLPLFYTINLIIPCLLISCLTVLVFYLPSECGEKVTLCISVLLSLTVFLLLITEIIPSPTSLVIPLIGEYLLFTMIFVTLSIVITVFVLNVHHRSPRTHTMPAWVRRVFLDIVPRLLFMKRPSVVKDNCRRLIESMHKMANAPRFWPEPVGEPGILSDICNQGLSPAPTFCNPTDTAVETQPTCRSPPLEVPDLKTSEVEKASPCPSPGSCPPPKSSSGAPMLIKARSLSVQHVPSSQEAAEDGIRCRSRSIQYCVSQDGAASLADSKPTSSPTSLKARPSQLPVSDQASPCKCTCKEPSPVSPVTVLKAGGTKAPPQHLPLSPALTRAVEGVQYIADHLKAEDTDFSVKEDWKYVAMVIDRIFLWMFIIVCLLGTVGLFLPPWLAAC
T1 sequence (P12390 25-500): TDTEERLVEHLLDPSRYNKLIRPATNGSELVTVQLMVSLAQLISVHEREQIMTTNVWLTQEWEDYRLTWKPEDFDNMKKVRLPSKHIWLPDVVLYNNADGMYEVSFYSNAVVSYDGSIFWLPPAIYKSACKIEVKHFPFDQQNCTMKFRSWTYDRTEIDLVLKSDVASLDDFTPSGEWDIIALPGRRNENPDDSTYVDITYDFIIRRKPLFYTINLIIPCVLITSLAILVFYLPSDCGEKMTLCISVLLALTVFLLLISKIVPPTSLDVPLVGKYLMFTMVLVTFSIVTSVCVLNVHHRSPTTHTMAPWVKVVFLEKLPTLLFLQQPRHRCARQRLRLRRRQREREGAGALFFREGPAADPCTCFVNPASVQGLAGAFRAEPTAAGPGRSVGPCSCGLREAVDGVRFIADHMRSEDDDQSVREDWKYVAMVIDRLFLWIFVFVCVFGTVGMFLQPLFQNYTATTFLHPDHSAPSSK

[14] = target: T1, A4B2; experiment: PDSP radioligand binding, A4B2 sourced from rodent brain; conditions: 10 μM
[15] = target: A4B4 (Rattus norvegicus, UniProt P09483+P12392); experiment: PDSP radioligand binding, A4B4; conditions: 10 μM
[16] = test system: A7; experiment: PDSP radioligand binding, A7; conditions: 10 μM
[17] = target: Alpha1b (Homo sapiens, UniProt P35368); experiment: PDSP radioligand binding, Alpha1b; conditions: 10 μM
Chain of Alpha1b (P35368 whole entry): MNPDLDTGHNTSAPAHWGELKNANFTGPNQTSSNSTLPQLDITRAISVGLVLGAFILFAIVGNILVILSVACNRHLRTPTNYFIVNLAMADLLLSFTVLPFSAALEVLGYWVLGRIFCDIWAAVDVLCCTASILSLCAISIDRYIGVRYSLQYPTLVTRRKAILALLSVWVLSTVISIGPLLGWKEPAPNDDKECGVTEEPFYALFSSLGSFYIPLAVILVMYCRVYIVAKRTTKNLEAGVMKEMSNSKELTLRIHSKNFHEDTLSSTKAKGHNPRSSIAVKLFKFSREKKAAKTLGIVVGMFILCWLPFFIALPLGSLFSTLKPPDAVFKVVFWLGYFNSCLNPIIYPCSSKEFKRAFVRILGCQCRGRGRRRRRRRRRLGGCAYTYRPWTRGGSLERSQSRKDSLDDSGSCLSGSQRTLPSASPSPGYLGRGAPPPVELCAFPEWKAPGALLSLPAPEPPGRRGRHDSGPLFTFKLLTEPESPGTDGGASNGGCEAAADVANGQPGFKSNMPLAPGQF

[18] = target: Alpha2a (Homo sapiens, UniProt P08913); experiment: PDSP radioligand binding, Alpha2a; conditions: 10 μM
[19] = target: Alpha2b (Homo sapiens, UniProt P18089); experiment: PDSP radioligand binding, Alpha2b; conditions: 10 μM
Chain of Alpha2b (P18089 whole entry): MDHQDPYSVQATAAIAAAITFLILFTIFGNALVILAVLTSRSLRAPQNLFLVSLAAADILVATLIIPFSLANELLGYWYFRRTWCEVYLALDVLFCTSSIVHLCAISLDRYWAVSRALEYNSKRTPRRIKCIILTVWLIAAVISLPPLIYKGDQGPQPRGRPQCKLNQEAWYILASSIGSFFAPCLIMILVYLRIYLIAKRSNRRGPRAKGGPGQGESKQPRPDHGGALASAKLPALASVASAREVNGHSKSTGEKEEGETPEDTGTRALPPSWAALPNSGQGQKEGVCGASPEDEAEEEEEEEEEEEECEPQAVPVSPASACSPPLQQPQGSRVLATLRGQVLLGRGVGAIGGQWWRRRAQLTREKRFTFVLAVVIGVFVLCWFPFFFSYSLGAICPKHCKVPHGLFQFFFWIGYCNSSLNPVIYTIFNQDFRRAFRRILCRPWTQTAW

[20] = target: Beta2 (Homo sapiens, UniProt P07550); experiment: PDSP radioligand binding, Beta2; conditions: 10 μM
[21] = target: Beta3 (Homo sapiens, UniProt P13945); experiment: PDSP radioligand binding, Beta3; conditions: 10 μM
[22] = test system: BZP rat brain; experiment: PDSP radioligand binding, BZP rat brain; conditions: 10 μM
[23] = target: calcium channel; experiment: PDSP radioligand binding, calcium channel
[24] = target: D1 (Homo sapiens, UniProt P21728); experiment: PDSP radioligand binding, D1; conditions: 10 μM
[25] = target: D2 (Homo sapiens, UniProt P14416); experiment: PDSP radioligand binding, D2; conditions: 10 μM
[26] = target: D5 (Homo sapiens, UniProt P21918); experiment: PDSP radioligand binding, D5; conditions: 10 μM
[27] = target: DOR (Homo sapiens, UniProt P41143); experiment: PDSP radioligand binding, DOR; conditions: 10 μM
[28] = test system: GabaA; experiment: PDSP radioligand binding, GabaA; conditions: 10 μM
[29] = target: H1 (Homo sapiens, UniProt P35367); experiment: PDSP radioligand binding, H1; conditions: 10 μM
[30] = target: H3 (Homo sapiens, UniProt Q9Y5N1); experiment: PDSP radioligand binding, H3; conditions: 10 μM
[31] = target: M1 (Homo sapiens, UniProt P11229); experiment: PDSP radioligand binding, M1; conditions: 10 μM
[32] = target: M2 (Homo sapiens, UniProt P08172); experiment: PDSP radioligand binding, M2; conditions: 10 μM
[33] = target: M3 (Homo sapiens, UniProt P20309); experiment: PDSP radioligand binding, M3; conditions: 10 μM
Chain of M3 (P20309 whole entry): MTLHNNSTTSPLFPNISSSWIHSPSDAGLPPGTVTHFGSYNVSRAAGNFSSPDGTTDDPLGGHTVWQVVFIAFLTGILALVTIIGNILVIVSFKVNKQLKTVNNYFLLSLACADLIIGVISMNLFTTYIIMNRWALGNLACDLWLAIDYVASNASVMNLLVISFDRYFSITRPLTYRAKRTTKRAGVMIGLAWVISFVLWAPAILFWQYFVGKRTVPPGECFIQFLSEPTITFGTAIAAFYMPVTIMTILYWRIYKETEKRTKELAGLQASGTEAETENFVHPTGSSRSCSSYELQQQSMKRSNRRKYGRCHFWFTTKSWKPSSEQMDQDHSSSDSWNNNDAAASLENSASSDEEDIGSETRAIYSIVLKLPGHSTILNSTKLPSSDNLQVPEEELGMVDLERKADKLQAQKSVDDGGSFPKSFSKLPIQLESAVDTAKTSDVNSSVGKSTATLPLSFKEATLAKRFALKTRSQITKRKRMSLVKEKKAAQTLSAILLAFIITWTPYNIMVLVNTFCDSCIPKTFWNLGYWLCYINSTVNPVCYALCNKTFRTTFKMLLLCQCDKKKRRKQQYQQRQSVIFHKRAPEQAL

[34] = target: M4 (Homo sapiens, UniProt P08173); experiment: PDSP radioligand binding, M4; conditions: 10 μM
[35] = target: M5 (Homo sapiens, UniProt P08912); experiment: PDSP radioligand binding, M5; conditions: 10 μM
Chain of M5 (P08912 whole entry): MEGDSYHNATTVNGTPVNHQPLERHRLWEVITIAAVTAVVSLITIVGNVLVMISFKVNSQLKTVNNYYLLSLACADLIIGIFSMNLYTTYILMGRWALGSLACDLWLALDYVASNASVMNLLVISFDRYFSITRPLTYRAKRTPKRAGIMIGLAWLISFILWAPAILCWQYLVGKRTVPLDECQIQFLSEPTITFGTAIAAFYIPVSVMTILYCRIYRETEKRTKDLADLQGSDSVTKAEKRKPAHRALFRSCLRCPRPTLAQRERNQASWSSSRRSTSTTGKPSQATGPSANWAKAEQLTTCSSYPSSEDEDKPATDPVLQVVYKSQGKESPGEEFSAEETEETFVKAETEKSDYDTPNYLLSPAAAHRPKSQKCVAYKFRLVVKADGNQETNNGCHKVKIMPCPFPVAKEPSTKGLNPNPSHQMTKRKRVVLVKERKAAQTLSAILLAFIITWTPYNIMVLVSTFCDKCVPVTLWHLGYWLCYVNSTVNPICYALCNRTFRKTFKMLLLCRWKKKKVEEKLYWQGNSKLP

[36] = target: NET (Homo sapiens, UniProt P23975); experiment: PDSP radioligand binding, NET
[37] = target: NMDA; experiment: PDSP radioligand binding, NMDA
[38] = target: PBR (Rattus norvegicus, UniProt P16257); experiment: PDSP radioligand binding, PBR; conditions: 10 μM
[39] = target: SERT (Homo sapiens, UniProt P31645); experiment: PDSP radioligand binding, SERT; conditions: 10 μM
[40] = target: V1A (Homo sapiens, UniProt P37288); experiment: PDSP radioligand binding, V1A
[41] = target: V1B (Homo sapiens, UniProt P47901); experiment: PDSP radioligand binding, V1B

OCCCN1CCCC2CC1c1cc(-c3ccc(C(F)(F)F)cc3)ccc12 (racemic) [UKH-1114, (±)-9-(4-(Trifluoromethyl)phenyl)-3,4,5,6-tetrahydro-1,6-methanobenzo[c]azocin-2(1H)-yl)propan-1-ol]
time of peak relief of mechanical hypersensitivity after dosing ([1]; IT): 48 h
effect on SNI-induced mechanical hypersensitivity ([1]; single IT injection, 10 μg, vs vehicle): significant antimechanical hypersensitivity effects at either 24 or 48 h
effect on SNI-induced mechanical hypersensitivity ([2]; IV 10 mg/kg): complete reversal of mechanical hypersensitivity
duration of relief of mechanical hypersensitivity ([2]; systemic 10 mg/kg): 48 h
peak magnitude of effect compared with gabapentin ([2]; systemic 10 mg/kg vs gabapentin 100 mg/kg): equivalent to 100 mg/kg gabapentin
effect on motor performance (latency to fall, rotorod) [3]: no effect
inhibition of radioligand binding (Ki column, footnote a) [4]: ^a (<50% inhibition of radioligand binding at 10 μM)
inhibition of radioligand binding (Ki column, footnote a) [5]: ^a (<50% inhibition of radioligand binding at 10 μM)
inhibition of radioligand binding (Ki column, footnote a) [6]: ^a (<50% inhibition of radioligand binding at 10 μM)
inhibition of radioligand binding (Ki column, footnote a) [7]: ^a (<50% inhibition of radioligand binding at 10 μM)
inhibition of radioligand binding (Ki column, footnote a) [8]: ^a (<50% inhibition of radioligand binding at 10 μM)
inhibition of radioligand binding (Ki column, footnote a) [9]: ^a (<50% inhibition of radioligand binding at 10 μM)
inhibition of radioligand binding (Ki column, footnote a) [10]: ^a (<50% inhibition of radioligand binding at 10 μM)
inhibition of radioligand binding (Ki column, footnote a) [11]: ^a (<50% inhibition of radioligand binding at 10 μM)
inhibition of radioligand binding (Ki column, footnote a) [12]: ^a (<50% inhibition of radioligand binding at 10 μM)
inhibition of radioligand binding (Ki column, footnote a) [13]: ^a (<50% inhibition of radioligand binding at 10 μM)
inhibition of radioligand binding (Ki column, footnote a) [14]: ^a (<50% inhibition of radioligand binding at 10 μM)
inhibition of radioligand binding (Ki column, footnote a) [15]: ^a (<50% inhibition of radioligand binding at 10 μM)
inhibition of radioligand binding (Ki column, footnote a) [16]: ^a (<50% inhibition of radioligand binding at 10 μM)
inhibition of radioligand binding (Ki column, footnote a) [17]: ^a (<50% inhibition of radioligand binding at 10 μM)
inhibition of radioligand binding (Ki column, footnote a) [18]: ^a (<50% inhibition of radioligand binding at 10 μM)
inhibition of radioligand binding (Ki column, footnote a) [19]: ^a (<50% inhibition of radioligand binding at 10 μM)
inhibition of radioligand binding (Ki column, footnote a) [20]: ^a (<50% inhibition of radioligand binding at 10 μM)
inhibition of radioligand binding (Ki column, footnote a) [21]: ^a (<50% inhibition of radioligand binding at 10 μM)
inhibition of radioligand binding (Ki column, footnote a) [22]: ^a (<50% inhibition of radioligand binding at 10 μM)
Ki [23]: > 10 µM
inhibition of radioligand binding (Ki column, footnote a) [24]: ^a (<50% inhibition of radioligand binding at 10 μM)
inhibition of radioligand binding (Ki column, footnote a) [25]: ^a (<50% inhibition of radioligand binding at 10 μM)
inhibition of radioligand binding (Ki column, footnote a) [26]: ^a (<50% inhibition of radioligand binding at 10 μM)
inhibition of radioligand binding (Ki column, footnote a) [27]: ^a (<50% inhibition of radioligand binding at 10 μM)
inhibition of radioligand binding (Ki column, footnote a) [28]: ^a (<50% inhibition of radioligand binding at 10 μM)
inhibition of radioligand binding (Ki column, footnote a) [29]: ^a (<50% inhibition of radioligand binding at 10 μM)
inhibition of radioligand binding (Ki column, footnote a) [30]: ^a (<50% inhibition of radioligand binding at 10 μM)
inhibition of radioligand binding (Ki column, footnote a) [31]: ^a (<50% inhibition of radioligand binding at 10 μM)
inhibition of radioligand binding (Ki column, footnote a) [32]: ^a (<50% inhibition of radioligand binding at 10 μM)
inhibition of radioligand binding (Ki column, footnote a) [33]: ^a (<50% inhibition of radioligand binding at 10 μM)
inhibition of radioligand binding (Ki column, footnote a) [34]: ^a (<50% inhibition of radioligand binding at 10 μM)
inhibition of radioligand binding (Ki column, footnote a) [35]: ^a (<50% inhibition of radioligand binding at 10 μM)
Ki [36]: 1.05 µM
Ki [37]: 6.72 µM
inhibition of radioligand binding (Ki column, footnote a) [38]: ^a (<50% inhibition of radioligand binding at 10 μM)
inhibition of radioligand binding (Ki column, footnote a) [39]: ^a (<50% inhibition of radioligand binding at 10 μM)
Ki [40]: > 10 µM
Ki [41]: > 10 µM
